Drawing on ChEMBL document CHEMBL1145445, “Dual aromatase-steroid sulfatase inhibitors” (J Med Chem, 2007), this text covers IC50, inhibition in vivo and inhibition for 24 compounds.

Assay [1] has as its target T1, Aromatase (Homo sapiens, UniProt P11511).
T1 sequence (P11511 whole entry): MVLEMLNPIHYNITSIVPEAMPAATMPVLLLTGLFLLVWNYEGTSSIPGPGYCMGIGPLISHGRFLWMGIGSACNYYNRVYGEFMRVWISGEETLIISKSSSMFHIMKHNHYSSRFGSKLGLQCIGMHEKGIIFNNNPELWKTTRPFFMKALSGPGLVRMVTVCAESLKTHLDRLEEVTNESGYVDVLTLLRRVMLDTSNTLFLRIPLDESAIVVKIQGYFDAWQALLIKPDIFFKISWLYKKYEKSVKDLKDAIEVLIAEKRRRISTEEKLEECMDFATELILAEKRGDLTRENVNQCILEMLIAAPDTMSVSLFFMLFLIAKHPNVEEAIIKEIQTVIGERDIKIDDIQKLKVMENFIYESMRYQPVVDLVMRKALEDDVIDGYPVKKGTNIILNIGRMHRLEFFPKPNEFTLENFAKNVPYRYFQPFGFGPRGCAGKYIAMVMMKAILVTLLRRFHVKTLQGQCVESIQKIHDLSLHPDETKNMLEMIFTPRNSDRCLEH
Nature of the assay: Inhibition of aromatase in JEG3 cell membrane. The assay is classed as cell-based, JEG-3.

For assay [2], the target named is T2, Steryl-sulfatase (Homo sapiens, UniProt P08842).
T2 sequence (P08842 whole entry): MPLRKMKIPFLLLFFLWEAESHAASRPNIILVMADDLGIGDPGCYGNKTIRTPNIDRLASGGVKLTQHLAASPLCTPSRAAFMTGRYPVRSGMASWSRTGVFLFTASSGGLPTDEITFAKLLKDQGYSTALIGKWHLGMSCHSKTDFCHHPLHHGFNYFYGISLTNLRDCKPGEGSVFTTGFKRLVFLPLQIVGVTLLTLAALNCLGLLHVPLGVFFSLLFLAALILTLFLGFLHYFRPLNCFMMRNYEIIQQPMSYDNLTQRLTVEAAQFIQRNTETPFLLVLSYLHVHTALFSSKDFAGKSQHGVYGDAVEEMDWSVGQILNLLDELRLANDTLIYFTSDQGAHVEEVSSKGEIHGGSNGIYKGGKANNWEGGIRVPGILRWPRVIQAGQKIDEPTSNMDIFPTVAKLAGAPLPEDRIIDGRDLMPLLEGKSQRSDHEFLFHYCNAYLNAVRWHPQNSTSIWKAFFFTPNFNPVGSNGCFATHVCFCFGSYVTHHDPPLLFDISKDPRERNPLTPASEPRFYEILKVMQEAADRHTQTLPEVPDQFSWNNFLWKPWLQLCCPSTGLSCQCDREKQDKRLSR
As to the kind of experiment: Inhibition of steroid sulfatase in JEG3 cell membrane. The assay is classed as cell-based, JEG-3.

In assay [3] the test system is Rattus norvegicus. As to the kind of experiment: Inhibition of steroid sulfatase in Wistar rat assessed as liver STS activity at 10 mg/kg, po after 24 hrs.
The subject of assay [4] is Rattus norvegicus. As to the kind of experiment: Inhibition of steroid sulfatase in Wistar rat assessed as liver STS activity at 10 mg/kg, po after 3 hrs.
In assay [5] the target is T1, Aromatase. As to the kind of experiment: Inhibition of aromatase in JEG3 cell membrane at 1 uM. To be noted: JEG-3, human; read-out: Activity. The assay is classed as cell-based.
Assay [6] deals with Rattus norvegicus. Nature of the assay: Inhibition of steroid sulfatase in Wistar rat liver at 10 mg/kg, po after 3 hrs. The format is functional. The method in brief:
(§1)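 Female Wistar rats were primed with a single sc injection of PMSG (200 IU). Three days later they were dosed once orally at 10 mg/kg in THF/propylene glycol (10:90). Liver was collected 3 or 24 h after dosing and STS activity assayed. Results are expressed against activity in untreated animals, mean ± SE, n = 3.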

The test system of assay [7] is Rattus norvegicus. As to the kind of experiment: Inhibition of aromatase in Wistar rat assessed as reduction of PMSG-stimulated plasma estradiol level at 10 mg/kg, po after 24 hrs. The assay is classed as functional. An outline of the steps:
(§2)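 Female Wistar rats got a single sc injection of PMSG (200 IU). Three days later they received a single oral 10 mg/kg dose in THF/propylene glycol (10:90). Plasma estradiol was measured by radioimmunoassay at 3 or 24 h. Results are % inhibition of PMSG-stimulated estradiol, mean ± SE, n = 3, by Student's t test.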

For assay [8], the system named is Rattus norvegicus. Nature of the assay: Inhibition of aromatase in Wistar rat assessed as reduction of PMSG-stimulated plasma estradiol level at 10 mg/kg, po after 3 hrs. The assay is classed as functional. The method in brief: as §2
Assay [9] relates to Rattus norvegicus. Nature of the assay: Inhibition of steroid sulfatase in Wistar rat liver at 10 mg/kg, po. The assay is classed as functional. An outline of the steps: as §1

Consider `N#Cc1ccc(N(Cc2cccc(O)c2)n2cnnc2)cc1`, for which, in [1], half-maximal inhibition (IC50) was put at 2.8 nM.
As to `COc1cc(CN(c2ccc(C#N)cc2)n2cnnc2)cc(Cl)c1OS(N)(=O)=O`, the IC50 (as a rule, the concentration at which inhibition is half-maximal) in assay [1] is 2.9 nM; in assay [2], 536 nM.
Compound `COc1ccc(CN(c2ccc(C#N)cc2)n2cnnc2)cc1O` had an IC50 in assay [1] of 1.2 nM.
Turning to `COc1cc(CN(c2ccc(C#N)cc2)n2cnnc2)ccc1OS(N)(=O)=O`, the IC50 came to 42 nM in assay [1] and 380 nM in assay [2].
In the case of `NS(=O)(=O)Oc1ccc2c3c(c(=O)oc2c1)CCCCC3` [IROSUSTAT], the inhibition in vivo (as a rule, the share of the control response that was lost under treatment) at 10 mg/kg in assay [3] amounted to 97%; in [4], 100%.
Regarding `N#Cc1ccc(N(Cc2ccc(OS(N)(=O)=O)cc2)n2cnnc2)cc1`, in assay [5], the inhibition at 1 µM was found to be 63.4%.
With `N#Cc1ccc(N(Cc2ccc(OS(N)(=O)=O)c(I)c2)n2cnnc2)cc1`, the values for the IC50 in assay [1] and in assay [2] were 1.5 nM and 190 nM, respectively.
In assay [1], `N#Cc1ccc(N(Cc2ccc(C(F)(F)F)c(O)c2)n2cnnc2)cc1` displayed an IC50 of 0.4 nM.
Turning to `N#Cc1ccc(N(Cc2ccc(Br)c(OS(N)(=O)=O)c2)n2cnnc2)cc1`, the IC50 in assay [2] was > 10000 nM.
On to `N#Cc1ccc(N(Cc2ccc(OS(N)(=O)=O)c(C#N)c2)n2cnnc2)cc1`, for which the values for the IC50 in [1] and in assay [2] were 27 nM and > 10000 nM, respectively.
As for `N#Cc1ccc(N(Cc2ccc(F)c(OS(N)(=O)=O)c2)n2cnnc2)cc1`, the inhibition in vivo at 10 mg/kg in [3] was found to be 33%; in [4], 98%; in assay [6] it was 100%; in [7], 20%; in [8], 82%.
As for `COc1cc(CN(c2ccc(C#N)cc2)n2cnnc2)ccc1O`, it took 2.8 nM to reach half-maximal inhibition in assay [1] (IC50).
As for `N#Cc1ccc(C(c2ccc(C#N)cc2)n2cncn2)cc1` [LETROZOLE], the inhibition in vivo at 10 mg/kg in assay [3] was found to be 6%; in [4], 3%; in assay [7] it was 100%; in [8], 100%.
On to `COc1ccc(CN(c2ccc(C#N)cc2)n2cnnc2)cc1OS(N)(=O)=O`, for which the IC50 in [2] is > 10000 nM.
In assay [1], `N#Cc1ccc(N(Cc2ccc(O)c(C#N)c2)n2cnnc2)cc1` gave an IC50 of 24 nM.
Turning to `N#Cc1ccc(N(Cc2ccc(F)c(O)c2)n2cnnc2)cc1`, in [1], the IC50 was found to be 0.6 nM.
Turning to `N#Cc1ccc(N(Cc2ccc(Cl)c(O)c2)n2cnnc2)cc1`, the midpoint of inhibition in [1], the IC50, lay at 0.18 nM.
Take `N#Cc1ccc(N(Cc2ccc(O)c(C(F)(F)F)c2)n2cnnc2)cc1`: the midpoint of inhibition in assay [1], the IC50, lay at 0.88 nM.
In turn, `N#Cc1ccc(N(Cc2c(F)c(F)c(O)c(F)c2F)n2cnnc2)cc1` had an IC50 in [1] of 159 nM.
The compound `N#Cc1ccc(N(Cc2ccc(O)c(I)c2)n2cnnc2)cc1` returned an IC50 in assay [1] of 0.33 nM.
`COc1cc(CN(c2ccc(C#N)cc2)n2cnnc2)cc(Cl)c1O` yielded an IC50 in assay [1] of 0.51 nM.
Regarding `N#Cc1ccc(N(Cc2ccc(OS(N)(=O)=O)c(Br)c2)n2cnnc2)cc1`, the inhibition in vivo at 10 mg/kg in assay [3] turned out to be 72%; in [9] it was 100%; in assay [4], 98%; in assay [6] it was 100%; in assay [7], 85%; in assay [8] it was 100%.
The compound `N#Cc1ccc(N(Cc2cc(Cl)c(O)c(Cl)c2)n2cnnc2)cc1` yielded an IC50 in assay [1] of 7.6 nM.
Same read-out and setting: next, `N#Cc1ccc(N(Cc2ccc(Br)c(O)c2)n2cnnc2)cc1`: 0.5 nM.
